bCat nuc transl: beta-catenin nuclear translocation modulation | HeLa beta-catenin nuclear translocation, immunofluorescence imaging | nuclear translocation activity, % at 5 µM | 190,000 compounds, 0.3% hits | AID 1665;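 active = nuclear translocation activity above 50% at 5 µM, with a well cell count of 50 or more; inconclusive = wells under 50 cells across six images, flagged as toxic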;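 note: per-cell ratio of nuclear to cytoplasmic median beta-catenin stain intensity; plate controls were DMSO negative control for no effect and GSK-3 inhibitor IX positive control for full effect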
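Test system: human HeLa cells, native beta-catenin. Compound dosing: 5 µM primary single dose, 0.1% DMSO, 0.02–20 µM confirmation series. Incubation: compound exposure 24 h at 37°C. Detection: beta-catenin immunostaining with DAPI counterstain, 20x imaging, 6 fields/well. Read-out basis: Nuclear/cytoplasmic beta-catenin signal ratio, % activation.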
MT stabilize HCS: stabilizes microtubules in HeLa cells; HeLa tubulin immunostaining HCS, 24 h; share of cells brighter than vehicle mean+2SD; % tubulin-high responders, % at 10 µM; 200,000 compounds, 0.83% hits; AID 2205;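 active = plate Z-score above 3 for both tubulin-high and condensed-nucleus cell shares, with cell loss under 80%, at 10 µM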;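 note: anti alpha tubulin signal scored within the nucleus-defined area of each cell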
CHOP inh: CHOP inhibition in unfolded protein response; 220,000 compounds, 3.8% hits; CHO-K1 CHOP-promoter luciferase, tunicamycin-induced, 15-18 h; inhibition, % at 10 µM;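 active = compounds that reduced the stress-induced luciferase reporter signal by more than about 70% of percent inhibition, limit read from the data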;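 note: 0% = tunicamycin plus vehicle and 100% = wells without tunicamycin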
Lmaj promast: Leishmania major promastigote growth inhibition; Leishmania major promastigotes, resazurin fluorescence viability; inhibition, % at 10 µM; 200,000 compounds, 9% hits; AID 1063; in the data active = inhibition above about 50%;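 note: promastigotes grown with compound for 44 hours at 28 °C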
Autophagy mod: alters autophagy in cells. 190,000 compounds, 0.98% hits. AID 463193. MEF GFP-LC3 puncta imaging; test concentration mostly 10 µM. calls only at 10 µM (by protocol);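 active = percentage of spot-positive cells more than 3 SD above its plate mean, without a fluorescence outlier flag or 80% toxicity; inconclusive = no clear call, values can overlap the other calls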;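 note: spot-positive cell cutoff set from DMSO-treated cells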
Dynein transport: blocks dynein driven cargo transport along microtubules. 3617.4 mouse cells, GR-EGFP nuclear translocation imaging; test concentration mostly 20 µM; stimulated with dexamethasone, 1 µM; stronger effect = lower value. 220,000 compounds, 0.47% hits. z-score, hits read low;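 active = plate z-score of nuclear minus cytoplasmic receptor signal below a set negative limit, without overly bright fluorescence or cell loss, cut at about -3.5 in these data, passing the limit was not always enough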;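 note: z-score of nuclear minus cytoplasmic ring GR-EGFP intensity difference per well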
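Schedule: 48 h induction, then 1 h compound, then 30 min agonist, 37 °C. Buffer or medium: tetracycline-free induction medium containing charcoal-stripped FBS. Reagent: 1.0 µM final dexamethasone stimulus. Evaluation: nuclear versus cytoplasmic GR-EGFP signal, averaged per well. Signal: high-content fluorescence imaging after fixation.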
Dynein confirm: dynein cargo transport inhibition, confirmation; 3617.4 GR-EGFP nuclear translocation imaging, dexamethasone-induced; AID 463116; 1,000 compounds, 69% hits; shares compounds with Dynein transport; calls only at 20 µM;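 active = inhibition of receptor movement into the nucleus at or above a set limit in both runs, with normal cell brightness and cell count; inconclusive = limit reached in only one run, brightness and count normal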;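 note: dexamethasone at 1 µM final in well for 30 min; nuclear minus cytoplasmic GR-EGFP mean intensity difference in channel 2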
The depositor's hits bear a star; i = inactive; u = inconclusive; x = not tested or not shown; + = active, no number. The list is not random: actives were taken first. Their share in the collection is about 12%.

SMILES	bCat nuc transl	MT stabilize HCS	CHOP inh	Lmaj promast	Autophagy mod	Dynein transport	Dynein confirm
COc1ccc(/C(N)=N/OC(=O)c2ccc3c(c2)OCO3)cc1	0	3	28	-5	i	-0.69	x
O=C(c1cccs1)n1nc(-c2ccccc2)nc1NCc1ccco1	-2	3	17	-7	i	-5.6*	i
COc1cc(C(Nc2ccccn2)c2ccc3ccc(C)nc3c2O)cc(OC)c1O (stereo unspecified)	7	3	x	94*	i	-3.6*	+
CCc1ccc(N2CC(C(=O)Nc3cc(C)on3)CC2=O)cc1 (stereo unspecified)	1	2	-8	-4	i	-0.72	x
COc1cccc(CC2(CO)CCCN(Cc3cn[nH]c3-c3ccccc3)C2)c1 (stereo unspecified)	-1	2	-2	1	i	-0.16	x
O=C(NCc1cccnc1)/C(=C/c1ccc(-c2cccc(Cl)c2)o1)S(=O)(=O)c1ccccc1	55*	26*	94*	100*	i	-3.9*	+
CCN(CC)c1ccc(/C=C2/SC(=O)N(C(C)C)C2=O)o1	-2	2	-26	99*	u	-4	+
N#CCC(=O)N/N=C/c1cc([N+](=O)[O-])ccc1N1CCOCC1	2	3	-3	-8	i	0.24	x
COc1ccccc1C(=O)Nc1ccc(C(=O)c2ccccc2)cc1	0	3	19	4	i	0.064	x
COC(=O)C(=C/C(C)=C/c1cccnc1)C(=O)OC	1	3	-81	71*	i	-5.9*	+
Clc1nc(CN2CCCCC2)nc2sc3c(c12)CCCC3	0	0	5	32	i	-3.7*	i
COc1ccc(-n2cccc2/C=C/[N+](=O)[O-])cc1	9	4	-29	100*	i	-3.8*	+
Cc1occc1-c1nnc(SCC(=O)N2CCc3ccccc32)o1	x	3	4	32	i	-4*	i
Cc1ccc(/C=C/C(=O)Nc2ccc(Oc3ccccc3)cc2)o1	2	4	11	8	i	-3.6*	i
CCOC(=O)c1c(-c2ccc(C)cc2)csc1NC(=O)/C(C#N)=C/c1ccc(O)c(OC)c1	0	3	-16	-7	+	-10	i
Cc1ccc(Nc2ncnc(N)n2)cc1	0	3	-9	-5	i	-0.84	x
CC(=C/c1ccccc1)/C=N/NC(=O)c1ccccn1	1	x	7	x	x	0.74	x
CC(C)c1ccccc1OCCNC(=O)c1cccnc1	-2	2	7	0	i	0.094	x
CC(=O)c1cccc(NC(=O)Cc2coc3cc4c(cc23)CCC4)c1	1	4	1	3	i	1.1	x
CC(C)Cc1nc2oc3c(Cl)ncnc3c2c2c1CCCC2	0	x	-42	x	x	-5.7*	+
CCCN1C(=O)/C(=C/c2c(NCCCOC(C)C)nc3c(C)cccn3c2=O)SC1=S	3	2	34	-7	+	-4.6	u
CCOC(=O)CNC(=O)CN1CCCN(S(=O)(=O)c2ccc(Br)s2)CC1	x	1	6	-5	i	0.86	x
CCOC(=O)c1c(NC(=O)/C=C\C(=O)O)sc(C)c1-c1ccccc1	0	6	3	-1	i	-3.5*	+
CCc1ccc(/C=C/C(=O)c2c(C)cc(C)[nH]c2=O)cc1	1	5	16	59*	i	-4*	+
COCCNC(=O)c1cnn2c(C(F)F)cc(-c3ccc(C)cc3)nc12	-1	3	11	19	i	-0.5	x
SMILES	bCat nuc transl	MT stabilize HCS	CHOP inh	Lmaj promast	Autophagy mod	Dynein transport	Dynein confirm
N#CC(C#N)=C1C=C2C=C(N3CCCCC3)CCC2CC1 (stereo unspecified)	-1	4	-14	3	u	-7.3*	+
COc1ccc(-c2cc(N)n(S(=O)(=O)c3c(F)c(F)c(F)c(F)c3F)n2)cc1OC	-1	6	x	24	i	-5.1*	+
CCOC(=O)C(=Cc1ccc(-n2ccnc2)cc1)C(=O)OCC	-1	12	1	79*	i	-5.6*	+
CC(C)c1ccc(CN2CCN(C(=O)CCl)CC2)cc1	-3	1	-136	99*	i	-5.9*	+
CCN(CC)c1ccc(/C=C/c2cc(-c3ccccc3)c3ccccc3n2)cc1	x	x	63	x	x	-5.6	i
CCN1CC=C2C(C#N)=C(N)C(C#N)(C#N)C(CCc3ccccc3)C2C1 (stereo unspecified)	-7	6	-23	14	+	-7.5	i
CCOc1ccccc1/C=N/NC(=O)CSc1n[nH]c(=O)[nH]c1=O	-4	1	9	-1	i	-0.11	x
Cn1c(SCC(=O)Nc2cccc(C(=O)O)c2)nnc1-c1cc2cc(Br)ccc2o1	-1	3	22	-11	i	-0.46	x
CCSc1nnc(-c2cccc(S(=O)(=O)N(C)C)c2)n1-c1cc(OC)ccc1OC	-4	1	8	-4	i	0.93	x
CCC(C)N1C(=O)CN(C2CCCCCC2)C(=O)C1c1ccccc1F (stereo unspecified)	0	3	-19	19	i	0.24	x
Clc1ccc(Cn2ncc3c(N4CCOCC4)ncnc32)cc1	1	2	32	-5	i	-0.94	x
O=[N+]([O-])/C=C/c1cn(Cc2ccccc2)c2ccccc12	-2	3	4	96*	i	-4.6*	u
COC(=O)C1=C(C)NC(=O)NC1c1ccc(OC(=O)c2ccco2)cc1 (stereo unspecified)	1	1	21	-1	i	0.35	x
CC1(C)CC(Nc2ccc(Nc3ccccc3)cc2)CC(C)(C)N1	0	x	-43	x	x	3.1	x
Cc1cc(NC(=O)c2coc(=O)c(Br)c2)ccc1C(C)C	-1	x	10	x	x	-5.4*	+
Cn1cc(/C=C2/SC(=O)N(c3ccccc3)C2=O)c2ccccc21	2	3	-27	3	i	2	x
COc1ccc(N2CCN(C(=O)NCc3ccc(OC)c(Cl)c3)CC2)cc1	0	4	7	-4	i	0.96	x
C=C1c2cc3c(cc2NC(=S)N1Cc1ccccc1)OCO3	1	x	-16	x	x	2.4	x
CS(=O)(=O)c1cc([N+](=O)[O-])c(Sc2nc3ccccc3[nH]2)c([N+](=O)[O-])c1	1	3	80*	1	i	-3.6*	+
CN1CCN(Cc2nc3ccccc3c(=O)n2Cc2nc(-c3ccc([N+](=O)[O-])cc3)cs2)CC1	-2	10	13	100*	i	-3.7*	i
Nc1nonc1C(=O)NCCNS(=O)(=O)c1ccc(F)cc1	-3	6	37	-6	i	-0.57	x
